These results are taken from PubChem BioAssay AID651783 (The Scripps Research Institute Molecular Screening Center, 2012).

Each structure is given as a SMILES string. In all, about 2,400 compounds went through this assay and about 2,000 (83%) were called active.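 The calls were made as follows: active = activation above a cutoff set at the run's mean compound activation plus 3 SD (cut at about 39% in these data); inactive = the rest.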 So high a share suggests a set chosen from earlier hits. Only a sample is shown.

Sequence of Trace amine-associated receptor 1 (Homo sapiens) (Q96RJ0 whole entry, looked up): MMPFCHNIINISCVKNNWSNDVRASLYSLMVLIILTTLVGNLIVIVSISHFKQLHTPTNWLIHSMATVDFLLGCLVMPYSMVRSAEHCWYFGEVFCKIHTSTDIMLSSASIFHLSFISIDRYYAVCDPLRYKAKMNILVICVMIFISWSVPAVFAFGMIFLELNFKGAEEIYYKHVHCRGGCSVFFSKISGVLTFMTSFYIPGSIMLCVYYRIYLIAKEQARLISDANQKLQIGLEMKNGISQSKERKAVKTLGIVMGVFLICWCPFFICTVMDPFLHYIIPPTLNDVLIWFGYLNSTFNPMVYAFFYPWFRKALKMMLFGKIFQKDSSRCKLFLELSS

For the experiment, the target named is Trace amine-associated receptor 1 (Homo sapiens) (UniProt Q96RJ0). The experiment is described as follows: human TAAR1 agonists, retest of hits, confirmation, Fluo-8 calcium fluorescence, CHO RD-HGA16 cells (AID 651783).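 Also: promiscuous G-alpha-16 overexpression reroutes TAAR1 signalling from cAMP to calcium; peak fluorescence divided by basal pre-compound fluorescence per well; 0% = DMSO wells and 100% = phenethylamine at EC100.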 The note with it: CHO RD-HGA16 TAAR1, Fluo-8 calcium fluorescence; at 3 µM; active compounds read high. The essentials: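 material = RD-HGA16 CHO cells co-expressing hTAAR1 and promiscuous Gα16 | dosing = 3 µM single dose | incubation = Fluo-8 dye loading 75 min 37 °C, then 30 min room temperature | measured by = kinetic Fluo-8 calcium fluorescence over 140 s after basal | read-out = % activation from max-to-basal fluorescence ratio, DMSO-to-PEA scaled | repeats = triplicate wells per compound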
`CCCCC(=O)N/N=C/c1c(O)n(CC)c(=S)n(CC)c1=O`: the activation was 106% (active). Turning to `O=C1NC(=O)N(Cc2ccco2)C(=O)/C1=C\c1ccc(-c2ccc(F)cc2)o1`, the activation was 52.5% (active). Turning to `Clc1ccc2nc3c(c(-c4ccccc4)c2c1)CNCC3`, the activation is 71% (active). As to `Cc1cccc(N2C(=O)NC(=O)/C(=C\c3cnn(-c4ccccc4)c3)C2=O)c1`, the activation was 46.7% (active).

Take `CC(Cc1ccccc1)NC=O` (centres undefined): the activation is 82.1% (active).

Consider `NCC(O)c1ccc(O)cc1` (centres undefined), for which the activation was 88.3% (active).

In the case of `COc1ccc(Br)cc1CNCCc1cccc(Cl)c1`, the activation was 71% (active). Then `CCC(=NCCc1ccccc1)c1c(O)n(C2CCCCC2)c(=O)[nH]c1=O`, with 76.4% (active); and `c1ccc(CCNC2CCCCCC2)cc1`, with 91.8% (active).
